Type in all cases: cell-based
Test [1] concerns the target T1, Amino acid transporter (Rattus norvegicus) (UniProt Q9Z1J7).
T1 sequence (whole entry): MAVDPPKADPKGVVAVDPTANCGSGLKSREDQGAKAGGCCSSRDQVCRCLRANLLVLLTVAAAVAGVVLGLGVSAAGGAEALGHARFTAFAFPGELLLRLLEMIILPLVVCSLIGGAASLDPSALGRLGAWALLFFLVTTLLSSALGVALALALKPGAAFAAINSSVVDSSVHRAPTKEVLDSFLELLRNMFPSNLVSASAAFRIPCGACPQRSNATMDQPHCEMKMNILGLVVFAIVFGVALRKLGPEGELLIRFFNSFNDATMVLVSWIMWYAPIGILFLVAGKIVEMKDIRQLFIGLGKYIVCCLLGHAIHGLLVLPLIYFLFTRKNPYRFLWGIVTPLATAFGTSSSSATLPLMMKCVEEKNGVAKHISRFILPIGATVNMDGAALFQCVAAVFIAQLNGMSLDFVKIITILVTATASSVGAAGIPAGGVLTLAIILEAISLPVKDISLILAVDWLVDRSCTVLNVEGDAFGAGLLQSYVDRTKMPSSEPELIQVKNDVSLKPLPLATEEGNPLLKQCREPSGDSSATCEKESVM
The test can be described thus: Inhibition of rat ASCT2 expressed in HEK293 cells assessed as inhibition of L-alanine/Na+ exchange by measuring reduction in SCN anion inward current at 1 mM in presence of NaCl and NaSCN by whole cell patch-clamp method. An outline of the steps:
(§1)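 Rat ASCT2 transiently transfected into HEK293T cells (no detectable endogenous ASCT2); whole-cell recording at 0 mV with 140 mM external NaCl, 135 mM internal NaSCN, 10 mM internal alanine. Compound applied at 1 mM; current expressed relative to saturating alanine response, saturating current calculated as I/Imax = c/(c+Km). Outward current taken as inhibition of leak anion conductance.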

Test [2] concerns the target T1, Amino acid transporter (Rattus norvegicus). The test can be described thus: Inhibition of rat ASCT2 expressed in HEK293 cells assessed as outward current by measuring reduction in SCN anion inward current at 1 mM in presence of NaCl and NaSCN by whole cell patch-clamp method. An outline of the steps: as §1
On the technique in general: The patch-clamp technique gives a direct electrical read-out from membranes.

In another test the target is T2, Amino acid transporter (Rattus norvegicus, UniProt Q9Z1J7).
T2 sequence (Q9Z1J7 whole entry): T1 sequence (whole entry)
The test can be described thus: Inhibition of rat ASCT2 expressed in HEK293 cells assessed as inhibition of L-alanine/Na+ exchange by measuring reduction in SCN anion inward current in presence of NaCl and NaSCN by whole cell patch-clamp method. As to conditions: read-out: Ki(app).

Activity calls are given as the source filed them. The rule behind the calls is not given here.

Consider `O=C(O)C1C[C@@H](Cc2ccccc2[N+](=O)[O-])CN1` (single isomer, unassigned), for which the Imax in test [1] turned out to be 61%. The inhibition entry in test [2] is “Active”.

For `O=C(O)C1C[C@@H](Cc2ccccc2)CN1` (single isomer, unassigned), in test [1], the Imax was 52%. For the same molecule, the Ki on Amino acid transporter amounted to 2000 µM.

In the case of `O=C(O)C1C[C@@H](Cc2cccc(F)c2)CN1` (single isomer, unassigned), in test [1], the Imax came out at 67%. Besides, on Amino acid transporter, the Ki stood at 177 µM. The inhibition result in test [2] was “Active”.

Take `O=C(O)[C@@H]1C[C@@H](Cc2ccc(-c3ccccc3)cc2)CN1`: the Imax in test [1] came to 57%. Besides, the Ki at Amino acid transporter was 3 µM. For the same molecule, the inhibition result in test [2] was “Active”.

Turning to `O=C(O)C1C[C@@H](Cc2ccccc2Br)CN1` (single isomer, unassigned), the Imax in test [1] turned out to be 55%. Further, in test [2], the inhibition result is “Active”.

For `O=C(O)C1C[C@@H](Cc2ccc(F)c(F)c2)CN1` (single isomer, unassigned), the Imax in test [1] was found to be 51%. For the same molecule, the Ki on Amino acid transporter stood at 73 µM. Moreover, the inhibition result in test [2] was “Active”.

Take `O=C(O)C1C[C@@H](Cc2ccc(F)cc2)CN1` (single isomer, unassigned): in test [1], the Imax came out at 57%. Moreover, the Ki at Amino acid transporter worked out at 190 µM. The inhibition entry in test [2] was “Active”.

On to `O=C(O)C1C[C@@H](Cc2ccccc2Cl)CN1` (single isomer, unassigned), for which the Imax in test [1] is 46%. Further, at Amino acid transporter, the Ki was 195 µM. In addition, in test [2], the inhibition result was “Active”.

For `O=C(O)C1C[C@@H](Cc2ccccc2F)CN1` (single isomer, unassigned), the Imax in test [1] amounted to 61%. Also, the Ki at Amino acid transporter lay within 83 to 87 µM. In addition, the inhibition entry in test [2] was “Active”.

Turning to `O=C(O)C1C[C@@H](Cc2ccccc2C(F)(F)F)CN1` (single isomer, unassigned), in test [1], the Imax stood at 49%. Besides, the Ki on Amino acid transporter is 220 µM. For the same molecule, the inhibition result in test [2] was “Active”.

Turning to `O=C(O)C1C[C@@H](Cc2ccc(C(F)(F)F)cc2)CN1` (single isomer, unassigned), the Imax in test [1] was found to be 47%. In test [2], the inhibition result is “Active”.

Consider `Cc1ccccc1C[C@H]1CNC(C(=O)O)C1` (single isomer, unassigned), for which the Imax in test [1] was 59%. Moreover, the Ki at Amino acid transporter is 38 µM. Also, in test [2], the inhibition entry was “Active”.

For the molecule `O=C(O)C1C[C@@H](Cc2cccc(C(F)(F)F)c2)CN1` (single isomer, unassigned), the Imax in test [1] came out at 43%. Besides, in test [2], the inhibition entry is “Active”.

In the case of `O=C(O)[C@@H]1C[C@@H](Cc2ccc(Cl)cc2Cl)CN1`, the Imax in test [1] was 56%. For the same molecule, the Ki at Amino acid transporter turned out to be 30 µM. Besides, in test [2], the inhibition entry is “Active”.

These data come from ChEMBL document CHEMBL4000227, “Structure activity relationships of benzylproline-derived inhibitors of the glutamine transporter ASCT2” (Bioorg Med Chem Lett, 2017).
